# Screens (PubChem)
# In the library only some 2.2% were active in any assay of this set; here they are far more common.
# STAT3 blocker: STAT3 signaling inhibition. U3A cells, IL-6 STAT3-luciferase reporter, luminescence; host cell line lacks STAT1. inhibition, % at 5.5 µM. actives 0.89% (n = 190,000);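 active = inhibition above the mean inhibition across all screened compounds plus 3 SD, cut at about 44% in these data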;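 note: 0% = DMSO only wells and 100% = 100 µM nifuroxazide control wells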
# FLuc inh counter: Photinus pyralis luciferase inhibition counter-screen; AID 1006; ATPLite firefly luciferase biochemical luminescence, 10 min; inhibition, % at 10 µM; actives 1.5% (n = 200,000); P08659;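 active = inhibition above about 50% when tested at 10 µM, limit read from the data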
# Target sequence (P08659 whole entry, looked up): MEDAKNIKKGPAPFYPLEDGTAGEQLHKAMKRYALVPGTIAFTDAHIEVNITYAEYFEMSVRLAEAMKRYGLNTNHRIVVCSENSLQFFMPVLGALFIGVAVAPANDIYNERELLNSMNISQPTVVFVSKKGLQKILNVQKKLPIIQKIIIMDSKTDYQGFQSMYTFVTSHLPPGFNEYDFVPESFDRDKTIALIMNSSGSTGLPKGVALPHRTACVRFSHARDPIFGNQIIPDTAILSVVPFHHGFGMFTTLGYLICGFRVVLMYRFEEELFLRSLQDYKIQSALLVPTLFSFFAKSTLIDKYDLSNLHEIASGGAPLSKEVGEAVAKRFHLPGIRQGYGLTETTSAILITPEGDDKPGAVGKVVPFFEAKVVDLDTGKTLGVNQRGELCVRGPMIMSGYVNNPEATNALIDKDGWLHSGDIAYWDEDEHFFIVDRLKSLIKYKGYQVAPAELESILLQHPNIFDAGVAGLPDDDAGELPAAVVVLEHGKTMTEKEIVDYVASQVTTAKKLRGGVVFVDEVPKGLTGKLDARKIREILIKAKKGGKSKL
# FLuc act counter: affects firefly luciferase, flagging false hits in luciferase stimulation screens; P08659; ATPlite luciferase biochemical, luminescence, 10 min; 0 = ATP-free wells, 1 = DMSO control; activation factor at 10 µM; 200,000 tested, under 10 active;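 active = luciferase activation factor, scaled between plate controls, of at least 2 with compound at 10 µM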
#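 test system = cell-free luciferase reagent | medium = PBS as buffer for the ATP substrate | dosing = test compounds dosed from 2 mM stocks in 100% DMSO | incubation = 10 min at ambient temperature | detection = luminescence measurement of luciferase light output | benchmarks = low control with PBS replacing ATP, high control enzyme plus ATP without compound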
# PPC-1+TRAIL kill: compounds killing PPC-1 cancer cells with TRAIL present (potentiator screen, no TRAIL-free arm). PPC-1 cells + TRAIL, ATPLite viability luminescence. cell killing (% activity), % at 4 µM or 5 µM. actives 0.41% (n = 220,000). AID 1443;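 active = cell killing above 50% in the first pass at 4 µM, then a duplicate retest at 5 µM averaging 50% or more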;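 note: plate controls were cells with TRAIL plus DMSO for no effect and medium-only wells lacking cells for full effect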
# HSP90 refold inh: HSP90 refolding inhibition in rabbit reticulocyte lysate; luciferase refolding luminescence, 3 h; inhibition, % at 5.6 µM; actives 0.91% (n = 290,000); AID 1789;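 active = inhibition above the screen-wide mean plus 3 SD, computed separately per campaign, cut at about 16% in these data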;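 note: 0% = DMSO wells and 100% = 60 µM geldanamycin wells; inhibitors lower the luminescence because luciferase stays unfolded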
# TRAIL sens C8: caspase-8 TRAIL sensitization; actives 1% (n = 360,000); NB7+C8 cells + TRAIL, ATPlite viability luminescence; inhibition (viability loss, TRAIL sensitization), % at 10 µM;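 active = compounds causing at least 50% loss of cell viability in the single-dose screen, relative to plate controls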
# An asterisk follows results filed as active; . = not tested or not shown.
SMILES,STAT3 blocker,FLuc inh counter,FLuc act counter,PPC-1+TRAIL kill,HSP90 refold inh,TRAIL sens C8
COc1ccc(/C=N/OC(=O)Nc2ccccc2OC)cc1,33,84*,0.2,29,5,52*
COc1cc(/C=N/Nc2ccccn2)cc(OC)c1O,17,78*,0.2,40,-5,13
COC(=O)c1ccc(COc2ccc(NC(C)=O)cc2)o1,.,.,.,10,0,18
Cc1ccc(F)cc1CNC(=O)c1cc(COc2ccc3ncccc3c2)on1,38,-6,1.1,25,0,15
CCC(=O)Nc1nc(-c2ccc3c(c2)OCCO3)cs1,1,38,0.6,26,3,26
Cc1ccc(C)c(C(=O)CSc2nnnn2C(C)C)c1,16,-3,1,6,0,7
Cc1cc(C)n2nc(C(=O)NC3CCCc4ccccc43)nc2n1 (configuration not stated),-7,-5,1,-4,2,-3
Nc1c(N(CCC2=CCCCC2)C(=O)COc2ccc(F)cc2Cl)c(=O)[nH]c(=O)n1Cc1ccccc1,.,.,.,.,.,88*
Cc1sc2nc(C)n(/N=C/N(C)C)c(=O)c2c1C,.,.,.,8,3,-16
COc1cc(/C=N/NC(=O)Cc2csc(N3CCOCC3)n2)cc(OC)c1O,0,60*,0.4,14,6,19
COC(=O)CCC(C)N1CCC(Oc2ccc(C(=O)N3CCCC3)cc2)CC1 (configuration not stated),.,.,.,.,-1,-6
O=[N+]([O-])c1ccc(/C=N/Nc2ncccc2[N+](=O)[O-])s1,.,.,.,.,.,21
CCOC(=O)C(C(=O)OCC)c1cc(Br)c2noc3c2c1C(=O)c1ccccc1-3,7,0,1,37,1,93*
CCCC1(c2ccsc2)NC(=O)NC1=O (configuration not stated),.,.,.,.,.,-1
COc1ccc([C@H]2C[C@H](O)[C@@H](n3cc(C4CC4)nn3)CN2C(=O)C2CCCCC2)cc1,.,.,.,.,.,-11
COC(=O)c1c(NC(=O)c2ccc([N+](=O)[O-])o2)sc2c1CCN(C(C)C)C2,.,.,.,.,5,53*
C/C(=N/OC(=O)c1c(F)cccc1F)c1nccs1,15,81*,0.2,7,2,-7
Cc1ccc2oc(C(=O)Nc3nnc(C)s3)c(C)c2c1,27,59*,0.4,38,-4,45
COc1ccc(C(=O)Nc2cc(C)on2)cc1,26,73*,0.3,47,5,57*
Cc1cc(/C=N\NC(=O)COc2cccc3cccnc23)c(C)n1-c1ccc(Br)cc1,-5,15,0.8,5,1,-1
CCc1ccc(NC2=CC(=O)C(=O)c3ccccc32)cc1,.,.,.,.,.,93*
O=C(Nc1ccc(Cl)cc1)Nc1ccc2c(c1)OCO2,.,.,.,.,2,20
CCOc1ccc(/C=C2/SC(=S)N(n3c(C)ccc3C)C2=O)cc1,-5,24,0.8,4,1,50*
CC(=O)Nc1ccc(-c2cn3ccsc3n2)cc1,26,67*,0.3,34,1,36
CCN1CCN(c2ccc(S(=O)(=O)N3CCCCC3)cc2NC(=O)c2ccc([N+](=O)[O-])o2)CC1,.,.,.,.,.,55*
SMILES,STAT3 blocker,FLuc inh counter,FLuc act counter,PPC-1+TRAIL kill,HSP90 refold inh,TRAIL sens C8
Cc1ccc(N2Cc3ccccc3C2=S)cc1,23,76*,0.2,39,7,35
CN1C(=O)C(O)(CC(=O)c2cccnc2)c2ccccc21 (configuration not stated),8,-4,1,-6,13,-12
N/C(=N\OC(=O)c1cccs1)c1cccc(Br)c1,9,87*,0.1,12,1,-10
CCN1CCc2c(sc(NC(=O)c3ccc(S(=O)(=O)N(C)c4ccccc4)cc3)c2C(=O)NC)C1,.,.,.,.,1,55*
O=C(Oc1ccc(Cl)c2cccnc12)c1cccc([N+](=O)[O-])c1,-15,-5,1,0,-3,-8
Cc1cc(C)c(O)c(-c2cc(C(=O)Nc3c(C)n(C)n(-c4ccccc4)c3=O)[nH]n2)c1,.,.,.,-10,-5,4
Cn1cnc(S(=O)(=O)N2CCN(C(c3ccccc3)c3ccccc3)CC2)c1,.,.,.,.,-4,-12
Cc1ccc2nc(-c3ccc(SCC(=O)Nc4nnc(C)s4)nc3)[nH]c2c1,-2,56*,0.4,21,0,54*
CN(C)c1ccc(C(=O)/C=C/c2ccc(Br)cc2)cc1,-5,30,0.7,8,-1,18
CCOc1cccc2cc(-c3nnc(NCc4ccco4)s3)c(=O)oc12,20,14,0.9,14,4,55*
